These molecules were tested against Sodium-dependent dopamine transporter (Rattus norvegicus) (UniProt P23977) (assay: Binding affinity to Dopamine transporter (DAT) using [3H]WIN-35428 at 1 uM).
In short: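 Rat striatal membranes (male Sprague-Dawley, 200-225 g) in modified Krebs-HEPES buffer, pH 7.4. Each tube held 2.5 mg tissue (original wet weight) and 1.5 nM [3H]WIN 35,428. Membranes were preincubated 5 min with or without 1 μM test compound, in triplicate, then incubated 60 min on ice. Nonspecific binding was taken with 0.1 mM cocaine·HCl. Filtration through BSA-presoaked GF/B filters, scintillation counting.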

Sequence of Sodium-dependent dopamine transporter (Rattus norvegicus) (P23977 whole entry): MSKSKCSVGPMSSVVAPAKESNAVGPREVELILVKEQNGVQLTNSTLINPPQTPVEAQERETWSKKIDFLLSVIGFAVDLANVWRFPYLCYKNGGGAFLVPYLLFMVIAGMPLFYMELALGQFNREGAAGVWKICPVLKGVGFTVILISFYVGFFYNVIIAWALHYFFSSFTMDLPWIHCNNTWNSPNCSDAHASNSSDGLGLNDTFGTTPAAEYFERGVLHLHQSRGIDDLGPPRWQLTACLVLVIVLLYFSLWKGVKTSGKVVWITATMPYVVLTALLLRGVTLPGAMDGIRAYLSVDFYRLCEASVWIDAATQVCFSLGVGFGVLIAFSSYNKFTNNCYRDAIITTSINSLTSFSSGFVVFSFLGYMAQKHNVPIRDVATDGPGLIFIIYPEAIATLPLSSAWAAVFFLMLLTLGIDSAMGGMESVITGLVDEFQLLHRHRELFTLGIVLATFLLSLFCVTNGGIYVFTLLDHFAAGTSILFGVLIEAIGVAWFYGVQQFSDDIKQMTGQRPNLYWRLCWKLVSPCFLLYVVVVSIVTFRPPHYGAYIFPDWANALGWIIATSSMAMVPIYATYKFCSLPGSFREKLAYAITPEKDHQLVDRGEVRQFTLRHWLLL

| Compound | Specific binding [%] |
| --- | --- |
| CC(C(OC(=O)C1c2ccccc2-c2ccccc21)c1ccccc1)N(C)C (stereo not given) | 19 |
| CCOC(=O)N1CCN(Cc2c[nH]c3ccccc23)CC1 | 88.5 |
| c1ccc(C(CN2CCCCC2)OCc2cccs2)cc1 (stereo not given) | 42.1 |
| CN1CCC(OC(c2ccccc2)c2ccc(Cl)cc2)C1 (stereo not given) | 8.43 |
| CC(CN1CCCC1)OC(=O)C(c1ccccc1)C1C=CCC1 (stereo not given) | 49.7 |
| O=C1N2CCNc3ccccc3C(c3ccccc3)N1CC2 (stereo not given) | 55.8 |
| O=C1c2ccccc2CC1CN1CCCCC1 (stereo not given) | 89.9 |
| COc1cc(NCCN(CC(C)C)CC(C)C)c2ncccc2c1 | 81.6 |
| c1ccc2c(CN3CCOCC3)c[nH]c2c1 | 88.1 |
| CCCCN(CCCC)CCC(=O)c1cc(-c2ccccc2)oc1-c1ccccc1 | 93.4 |
| Clc1ccc(C2NCCNCc3ccccc32)cc1 (stereo not given) | 54.3 |

The molecules below were run against Sodium-dependent dopamine transporter (Rattus norvegicus, UniProt P23977).
Sequence of Sodium-dependent dopamine transporter (P23977 whole entry): as above

| Compound | Ki [nM] |
| --- | --- |
| COC(=O)/C=C/[C@@H]1C2CCC(C[C@@H]1c1ccccc1)N2C (stereo not given in full) | 21.9 |
| COc1ccc(C(O[C@H]2C[C@H]3CC[C@@H](C2)N3C)c2ccccc2)cc1 (stereo not given in full) | 79.4 |
| CN(C)C/C=C(\c1cccnc1)c1cccc(Br)c1 | 11200 |
| COC(=O)[C@@H]1C2CC[C@H](C[C@@H]1c1ccc(C)cc1)N2C | 5.01 |
| CC[C@H]1CC2[C@@H](CC(=O)OC)[C@@H](Cc3ccccc3)CC1N2C (stereo not given in full) | 309 |
| CN1C2CCC1[C@@H](CCCO)[C@@H](c1ccccc1)C2 (stereo not given in full) | 11 |
| CN1[C@@H]2CC[C@H]1C[C@@H](OC(c1ccccc1)c1ccc(Cl)c(Cl)c1)C2 (stereo not given in full) | 21.4 |
| COC(=O)[C@@H]1C2CC[C@H](C[C@@H]1c1ccccc1)N2C | 87.1 |
| O=C(OCCN1CCOCC1)C1(c2ccccc2)CCCCC1 | 5370 |
| CCC(=O)[C@@H]1C2CCC(C[C@@H]1OC(=O)c1ccccc1)N2C (stereo not given in full) | 309 |
| CC(NC(C)(C)C)C(=O)c1cccc(Cl)c1 (stereo not given) [BUPROPION] | 372 |
| COC(=O)/C=C/CC[C@@H]1C2CCC(C[C@@H]1c1ccccc1)N2C (stereo not given in full) | 20 |
| CN1C2CCC1[C@@H](CCC(=O)c1ccccc1)[C@@H](c1ccccc1)C2 (stereo not given in full) | 28.2 |
| COc1ccc2c(c1)CN(C)CC2c1ccc(Cl)c(Cl)c1 (stereo not given) [DICLOFENSINE] | 7.08 |
| CC(C)OC(=O)[C@@H]1C2CC[C@H](C[C@@H]1c1ccc(I)cc1)N2C | 3.98 |
| COC(=O)CC[C@@H]1C2CCC(C[C@@H]1c1ccccc1)N2C (stereo not given in full) | 22.9 |
| COC(=O)CCCC[C@@H]1C2CCC(C[C@@H]1c1ccccc1)N2C (stereo not given in full) | 30.2 |

| Compound | Ki [nM] |
| --- | --- |
| CCC[C@H]1CC2[C@@H](CC(=O)OC)[C@@H](Cc3ccccc3)CC1N2C (stereo not given in full) | 4170 |
| C[C@@H]1CN(CCCn2c3ccccc3c3ccccc32)C[C@H](C)N1 [RIMCAZOLE] | 105 |
| CN1C2CCC1[C@@H](/C=C/CO)[C@@H](c1ccccc1)C2 (stereo not given in full) | 16.2 |
| COC(=O)CC(c1ccccc1)C1CCCCN1 (stereo not given) | 186 |
| CN1[C@@H]2CC[C@H]1C[C@@H](OC(c1ccccc1)c1cccc(C(F)(F)F)c1)C2 (stereo not given in full) | 191 |
| CCCC[C@H]1CC2[C@@H](CC(=O)OC)[C@@H](Cc3ccccc3)CC1N2C (stereo not given in full) | 8510 |
| NC12CCC(c3ccccc3)(CC1)CC2 | 83.2 |
| COC(=O)C[C@@H]1C2C[C@H](C)C(C[C@@H]1Cc1ccccc1)N2C (stereo not given in full) | 214 |
| CN1C2CCC1[C@@H](CCCc1ccccc1)[C@@H](c1ccccc1)C2 (stereo not given in full) | 16.2 |
| CC(=O)[C@@H]1C2CCC(C[C@@H]1OC(=O)c1ccccc1)N2C (stereo not given in full) | 191 |
| CCCN1CCCC(c2ccc(O)cc2)C1 (stereo not given) | 562 |
| COC(=O)C1C2CC[C@H](C[C@@H]1c1ccc(Cl)cc1)N2C (stereo not given in full) | 2 |
| c1ccc2sc(C3(N4CCCCC4)CCCCC3)cc2c1 | 10 |
| COc1ccccc1OC(CCN)c1ccccc1 (stereo not given) | 562 |
| CN1[C@@H]2CC[C@H]1C[C@@H](OC(c1ccccc1)c1ccccc1N)C2 (stereo not given in full) [AMINOBENZTROPINE] | 1860 |
| COC(=O)C[C@@H]1C2C[C@H](Cc3ccccc3)C(C[C@@H]1Cc1ccccc1)N2C (stereo not given in full) | 3090 |
| COC(=O)[C@@H]1C2CC[C@H](C[C@@H]1c1ccc(I)cc1)N2C | 2.09 |

From ChEMBL document CHEMBL1132952, “2D QSAR modeling and preliminary database searching for dopamine transporter inhibitors using genetic algorithm variable selection of Molconn Z descriptors” (J Med Chem, 2000)
